Results taken from ChEMBL document CHEMBL4808163, “Benzothiazolyl and Benzoxazolyl Hydrazones Function as Zinc Metallochaperones to Reactivate Mutant p53” (J Med Chem, 2021).
The source made the active and inactive calls. The rule behind the calls is not given here.

What was measured:
Sodium channel site 2 = test: Displacement of [3H]batrachotoxinin from rat Sodium channel site 2 at 10 uM incubated for 60 mins by radiometric scintillation analysis relative to control; conditions: rat sodium channel site 2, probe [3H]batrachotoxinin
hERG (KCNH2) = hERG (KCNH2) (Homo sapiens, UniProt Q12809); test: Displacement of [3H]-dofetilide from human recombinant ERG at 10 uM relative to control; conditions: probe [3H]-dofetilide
[1] = Induction of Zinc-dependent p53 R175H mutant refolding by assessing wild type conformation
Method in brief: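 Cells grown on coverslips and treated, fixed in 4% paraformaldehyde 10 min, permeabilized in 0.5% Triton X-100 5 min. Stained overnight with conformation-specific antibodies PAB1620 (1:50, wild-type fold) and PAB240 (1:400, misfolded/unfolded), then goat anti-mouse IgG secondary for 40 min.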

TOV112D [2] = test: Anticancer activity against human TOV112D cells harbouring p53 R175H mutant xenografted NCr nu/nu mouse assessed as tumor growth inhibition at 5.73 mg/kg, ip relative to control; format: functional; conditions: read-out: TGI
Method in brief: (§1)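 Tumors (five per group) were grown to 50 mm³, then the compound was given ip daily. Dimensions were measured every other day, with volume = L × W² × π/6. Significance was tested by Student's t test.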

[3] = target: Sodium-dependent noradrenaline transporter (Homo sapiens, UniProt P23975); test: Displacement of [3H]nisoxetine from recombinant human norepinephrine transporter at 10 uM incubated for 120 mins by radiometric scintillation analysis relative to control; format: ADME; conditions: probe [3H]nisoxetine
[4] = target: 5-hydroxytryptamine receptor 2A (Homo sapiens, UniProt P28223); test: Displacement of [125I]+/-DOI from human recombinant 5-HT2A receptor at 10 uM after 60 mins by scintillation counting analysis relative to control; conditions: recombinant human 5-HT2A receptor, probe [125I]+/-DOI
TOV112D [5] = test: Growth inhibition of human TOV112D cells harbouring p53 R175H mutant incubated for 3 days by MTS assay; format: functional, cell-based; conditions: 72 h
[6] = Binding affinity to Zn(II)+ incubated for 60 mins using FluoZin-3 by fuorescence assay
NCI-H1299 [7] = test: Induction of ROS production in human H1299 cells at 0.75 uM incubated for 24 hrs by CellRox green based fluorescence flow cytometry relative to ZMC1; format: functional
[8] = Ratio of EC50 for test compound to EC50 for ZMC1 for growth inhibition of human TOV-112D cells harbouring p53 R175H mutant incubated for 3 days by MTS assay; format: functional, TOV112D; conditions: time 3 day
Mu-type opioid receptor = Mu-type opioid receptor (Homo sapiens, UniProt P35372); test: Displacement of [3H]DAMGO from human recombinant mu receptor at 10 uM after 120 mins by scintillation counting analysis relative to control; conditions: probe [3H]DAMGO
[9] = Binding affinity to Zn(II)+ incubated for 60 mins using RhodZin-3 by fuorescence assay
NCI-H1299 [10] = test: Cytotoxicity against p53-null human H1299 cells; format: functional, cell-based
Method in brief: (§2)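 5000 cells/well seeded; serial compound dilutions added next day at about 50% confluence. Growth read by MTS or Calcein AM after 3 days. Three independent experiments, each in triplicate; significance by Student's t test.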

TOV112D [11] = test: Anticancer activity against human TOV112D cells harbouring p53 R175H mutant xenografted NCr nu/nu mouse assessed as tumor growth inhibition at 5 mg/kg, ip relative to control; format: functional; conditions: read-out: TGI; method in brief: as §1
MDA-MB-468 = test: Anticancer activity against human MDA-MB-468 cells harbouring p53 R273H mutant xenografted NCr nu/nu mouse assessed as tumor growth inhibition at 5.73 mg/kg, ip relative to control; format: functional, organism-based
Method in brief: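 MDA-MB-468 xenografts (6 × 10⁶ cells/site) in NCr nu/nu nude mice, five tumors per group, grown to 50 mm³, then dosed ip daily. Tumor length and width measured every other day; volume = L × W² × π/6. Growth versus control compared by Student's t test.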

[12] = Toxicity in NCr nu/nu mouse assessed as change in body weight loss up to 30 mg/kg, ip; format: organism-based; conditions: in vivo
Method in brief: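 NCr nu/nu mice, 8–12 weeks old, 5 per dose, given a single intraperitoneal injection for acute maximum tolerated dose testing. Health, behavior and body weight monitored afterward.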

NCI-H460 = test: Cytotoxicity against human NCI-H460 cells harbouring p53 wild type; format: functional, cell-based; method in brief: as §2
[13] = Apparent permeability in human Caco-2 cells at 5 uM measured up to 90 mins by LC-MS/MS analysis; format: ADME, cell-based

Sequence of Mu-type opioid receptor (P35372 whole entry): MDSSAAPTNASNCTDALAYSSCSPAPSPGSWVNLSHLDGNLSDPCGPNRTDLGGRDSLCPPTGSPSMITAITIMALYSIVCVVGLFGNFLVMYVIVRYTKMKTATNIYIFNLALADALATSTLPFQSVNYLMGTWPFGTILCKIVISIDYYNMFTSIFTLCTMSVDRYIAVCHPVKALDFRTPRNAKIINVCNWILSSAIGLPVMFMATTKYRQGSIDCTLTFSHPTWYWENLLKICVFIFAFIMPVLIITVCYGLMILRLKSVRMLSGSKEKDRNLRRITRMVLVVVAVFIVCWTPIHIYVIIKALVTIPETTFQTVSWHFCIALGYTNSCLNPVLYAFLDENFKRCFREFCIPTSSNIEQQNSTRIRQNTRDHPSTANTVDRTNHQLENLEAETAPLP
Sequence of Sodium-dependent noradrenaline transporter (P23975 whole entry): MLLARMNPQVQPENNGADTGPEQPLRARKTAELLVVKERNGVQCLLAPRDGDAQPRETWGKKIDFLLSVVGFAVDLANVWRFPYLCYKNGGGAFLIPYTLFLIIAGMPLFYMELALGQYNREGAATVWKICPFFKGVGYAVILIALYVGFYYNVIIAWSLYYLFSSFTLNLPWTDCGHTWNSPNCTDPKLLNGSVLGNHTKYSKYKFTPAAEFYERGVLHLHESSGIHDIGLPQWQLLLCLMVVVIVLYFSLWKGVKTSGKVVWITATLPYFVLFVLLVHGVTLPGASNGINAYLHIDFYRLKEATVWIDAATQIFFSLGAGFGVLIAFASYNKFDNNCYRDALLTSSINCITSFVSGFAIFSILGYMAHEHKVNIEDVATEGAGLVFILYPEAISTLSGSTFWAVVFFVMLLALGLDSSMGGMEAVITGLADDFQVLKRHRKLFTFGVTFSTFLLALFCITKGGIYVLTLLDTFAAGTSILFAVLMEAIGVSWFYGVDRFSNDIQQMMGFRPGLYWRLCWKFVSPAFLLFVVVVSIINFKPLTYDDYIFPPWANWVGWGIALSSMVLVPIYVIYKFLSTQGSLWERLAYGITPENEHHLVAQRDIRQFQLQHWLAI
Sequence of 5-hydroxytryptamine receptor 2A (P28223 whole entry): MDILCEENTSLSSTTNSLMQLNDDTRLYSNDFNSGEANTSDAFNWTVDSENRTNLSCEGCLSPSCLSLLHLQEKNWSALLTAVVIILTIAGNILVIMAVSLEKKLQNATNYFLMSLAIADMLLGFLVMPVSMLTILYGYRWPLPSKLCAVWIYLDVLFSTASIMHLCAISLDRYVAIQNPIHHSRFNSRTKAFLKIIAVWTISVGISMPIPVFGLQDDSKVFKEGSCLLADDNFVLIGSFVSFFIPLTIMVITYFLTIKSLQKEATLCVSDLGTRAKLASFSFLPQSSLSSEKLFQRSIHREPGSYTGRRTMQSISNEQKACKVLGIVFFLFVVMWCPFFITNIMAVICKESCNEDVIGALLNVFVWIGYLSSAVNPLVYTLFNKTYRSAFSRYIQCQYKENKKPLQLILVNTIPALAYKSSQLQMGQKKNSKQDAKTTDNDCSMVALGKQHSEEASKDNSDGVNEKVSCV
Sequence of hERG (KCNH2) (Q12809 whole entry): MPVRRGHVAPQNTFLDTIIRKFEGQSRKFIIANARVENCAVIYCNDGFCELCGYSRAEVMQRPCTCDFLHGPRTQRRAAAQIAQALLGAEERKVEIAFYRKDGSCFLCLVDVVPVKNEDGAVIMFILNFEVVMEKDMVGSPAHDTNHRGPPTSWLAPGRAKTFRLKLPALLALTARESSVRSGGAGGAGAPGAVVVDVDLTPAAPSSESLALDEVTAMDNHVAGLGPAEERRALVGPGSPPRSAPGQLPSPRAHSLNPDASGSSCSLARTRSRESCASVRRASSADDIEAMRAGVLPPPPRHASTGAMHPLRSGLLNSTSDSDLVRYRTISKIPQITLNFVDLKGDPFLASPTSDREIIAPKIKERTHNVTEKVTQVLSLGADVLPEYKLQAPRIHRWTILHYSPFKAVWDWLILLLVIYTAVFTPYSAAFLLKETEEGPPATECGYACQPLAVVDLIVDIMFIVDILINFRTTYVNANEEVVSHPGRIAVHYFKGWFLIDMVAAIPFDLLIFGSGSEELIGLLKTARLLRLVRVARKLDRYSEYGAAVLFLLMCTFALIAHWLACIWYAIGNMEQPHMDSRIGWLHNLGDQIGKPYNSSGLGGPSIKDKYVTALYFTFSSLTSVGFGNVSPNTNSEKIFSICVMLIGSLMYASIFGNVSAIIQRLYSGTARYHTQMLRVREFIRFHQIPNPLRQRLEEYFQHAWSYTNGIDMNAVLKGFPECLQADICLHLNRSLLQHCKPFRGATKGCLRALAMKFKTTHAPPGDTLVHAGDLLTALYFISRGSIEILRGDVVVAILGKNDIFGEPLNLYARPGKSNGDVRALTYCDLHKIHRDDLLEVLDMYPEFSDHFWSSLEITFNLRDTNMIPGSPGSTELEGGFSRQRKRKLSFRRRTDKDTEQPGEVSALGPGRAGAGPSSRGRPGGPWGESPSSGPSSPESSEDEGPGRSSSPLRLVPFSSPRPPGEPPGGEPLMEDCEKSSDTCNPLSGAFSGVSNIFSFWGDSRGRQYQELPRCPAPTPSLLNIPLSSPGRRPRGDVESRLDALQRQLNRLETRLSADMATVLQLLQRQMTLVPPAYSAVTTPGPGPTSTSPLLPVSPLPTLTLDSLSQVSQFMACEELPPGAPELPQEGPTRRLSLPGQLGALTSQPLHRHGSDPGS

Row | SMILES | inhibition at 1 h, 10 µM (Sodium channel site 2) [%] | inhibition at 10 µM (hERG (KCNH2)) [%] | Activity [1] | inhibition at 2 h, 10 µM [3] [%] | inhibition at 1 h, 10 µM [4] [%] | EC50 (TOV112D [5]) [nM] | Kd [6] [nM] | Ratio (NCI-H1299 [7]) | further results
1 | C/C(=N\Nc1nc2ccccc2n1CCN1CCOCC1)c1ccccn1 | 50 | 76 | Active | -7 | 100 | 51 | 71 |  | inhibition in vivo at 5.73 mg/kg (TOV112D [2]): 59%
2 | C/C(=N\Nc1nc2ccccc2s1)c1cc(OCCO)ccn1 |  |  | inactive |  |  |  | 22 | 2.8 | 
3 | C/C(=N\Nc1nc2ccccc2o1)c1cc(OCCN(C)C)ccn1 | 21 | 51 | Active | -25 | 32 | 53 | 47 | 1.4 | inhibition in vivo at 5.73 mg/kg (TOV112D [2]): 56%; Ratio EC50 [8]: 5.6; inhibition at 2 h, 10 µM (Mu-type opioid receptor): 0%
4 | C/C(=N\Nc1nc2ccccc2n1CCN(C)C)c1ccccn1 |  |  | Active |  |  | 42 | 61 | 1.6 | Ratio EC50 [8]: 5.2
5 | O=C(O)CN(CC(=O)O)CC(=O)O [NITRILOTRIACETIC ACID] |  |  |  |  |  |  |  |  | Kd ([9]; read-out: Kd): 17 nM
6 | C/C(=N\Nc1nc2ccccc2s1)c1cc(N(C)C)ccn1 |  |  | Active |  |  | 48 |  |  | 
7 | C/C(=N\NC(=S)N1CCC1)c1ccccc1 |  |  | inactive |  |  |  |  | 0.9 | Kd [9]: Not Active
8 | COC/C(=N\Nc1nc2ccccc2s1)c1ccccn1 |  |  | Active |  |  |  | 197 | 0.9 | 
9 | C/C(=N\NC(=O)N1CCC1)c1ccccn1 |  |  | inactive |  |  | > 10000 |  |  | 
10 | C/C(=N\NC(=S)N1CCC1)c1cc(N(C)C)ccn1 |  |  | inactive |  |  | 8 |  |  | 
11 | C/C(=N\Nc1nc2ccccc2s1)c1ccccn1 | 101 | 19 | Active | 101 | 96 | 55 |  |  | Activity (NCI-H1299 [10]): inactive; inhibition in vivo at 5 mg/kg (TOV112D [11]): 72%; TGI (MDA-MB-468): inactive; Activity [12]: Non-Toxic; inhibition at 2 h, 10 µM (Mu-type opioid receptor): 13%; Activity (NCI-H460): inactive
12 | C/C(=N\NC(=S)N1CCC1)c1ncccc1C |  |  | inactive |  |  |  |  |  | 
13 | C/C(=N\Nc1nc2ccccc2n1C)c1ccccn1 | 7 | 86 | Active | 61 | 46 | 4 |  |  | inhibition at 2 h, 10 µM (Mu-type opioid receptor): 48%
14 | C/C(=N\Nc1nc2ccccc2n1CCN1CCCC1)c1ccccn1 | 101 | 88 | Active | 101 | 96 |  | 22 |  | inhibition in vivo at 5.73 mg/kg (TOV112D [2]): 47%
15 | C/C(=N\NC(=S)N(C)C)c1ccccn1 |  |  | Active |  |  | 1 |  | 1.3 | Kd ([9]; read-out: Kd): 25.6 nM; Papp at […], 5 µM [13]: 7.3 ×10⁻⁶ cm/s; Ratio EC50 [8]: 0.2
16 | C/C(=N\NC(=S)N1CCC1)c1cnccn1 |  |  | Active |  |  |  |  | 2 | Kd ([9]; read-out: Kd): 99.4 nM; Ratio EC50 [8]: 4.5
17 | C/C(=N\NC(=S)NC1CCN(c2ccccn2)CC1)c1ccccn1 |  |  | inactive |  |  |  |  |  | Kd [9]: Not Active
18 | C/C(=N\Nc1ccc2ccccc2n1)c1ccccn1 |  |  | Active |  |  | 141 |  |  | 
19 | C/C(=N\Nc1nc2ccccc2s1)c1cc(OCCN(C)C)ccn1 | 36 | 95 | Active | 82 | 76 |  | 55 | 2.5 | inhibition at 2 h, 10 µM (Mu-type opioid receptor): 48%
20 | CS/C(=N\N=C(/C)c1ccccn1)N1CCC1 |  |  | inactive |  |  |  |  |  | Kd [9]: Not Active
21 | C/C(=N\NC(=S)N1CCC1)c1cccc(C)n1 |  |  | Active |  |  | 132 |  |  | Kd ([9]; read-out: Kd): 48.3 nM
22 | C/C(=N\Nc1nc2ccccc2s1)c1cc(OCCN2CCN(C)CC2)ccn1 |  |  | inactive |  |  |  | 20 | 0.9 | 
23 | COCCOc1ccc2nc(N/N=C(\C)c3ccccn3)sc2c1 |  |  | Active |  |  |  | 81 | 2.4 | Kd ([9]; read-out: Kd): 386 nM
24 | C/C(=N\Nc1nc2ccccc2n1C)c1ncccn1 | 12 | 77 | inactive | -2 | 11 |  | 54 | 1.6 | inhibition at 2 h, 10 µM (Mu-type opioid receptor): 41%
25 | C/C(=N\Nc1nc2ccccc2s1)c1ncccn1 | 2 | -2 | inactive | 84 | 3 |  | 79 | 1.2 | inhibition at 2 h, 10 µM (Mu-type opioid receptor): 4%
26 | C/C(=N\Nc1nccn1C)c1ccccn1 | 23 | 7 | Active | 4 | 11 | 445 | 408 | 0.9 | inhibition in vivo at 5.73 mg/kg (TOV112D [2]): 57%; Ratio EC50 [8]: 47.1; inhibition at 2 h, 10 µM (Mu-type opioid receptor): -2%
27 | C/C(=N\Nc1nc2ccccc2o1)c1ccccn1 | 12 | 21 | Active | 21 |  | 6 |  |  | Activity (NCI-H1299 [10]): inactive; inhibition at 2 h, 10 µM (Mu-type opioid receptor): 2%; Activity (NCI-H460): inactive
28 | CC(C)(C)/C(=N\NC(=S)N1CCC1)c1ccccn1 |  |  | inactive |  |  |  |  | 0.7 | Kd [9]: Not Active
